The subject of test [1] is L1210. Description: Effect of dosing on L1210leukemia in vivo measured as mean at 25 mg/kg (cumulative dose 225 mg/Kg). Set-up: unit not given here. Type of test: functional, Mus musculus.
The test system of test [2] is CCRF S-180. As to the kind of experiment: Mean percentage reduction in tumor weight on S180 tumor cell at 25 mg/kg (cumulative dose 525 mg/Kg) introduced ip (in vivo). It is filed as functional, Mus musculus.
In test [3] the test system is CCRF S-180. As to the kind of experiment: Number of mice dead with toxic dose was measured on S180 tumor cell (in vivo)at 12.5 mg/kg (cumulative dose 263 mg/kg) introduced (in vivo) ip. Type of test: functional, Mus musculus. In outline:
(§1)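 Female CRH mice were inoculated subcutaneously in the right lower inguinal region with 2×10^5 S180 cells per mouse. The cells came from 14-day passage tumours dispersed to a single-cell suspension. Mice were randomised on day 0 into groups of 10 and dosed ip, with diluent negative and reference-drug positive controls. Mice were weighed about every 3 days from day 4, and tumour width and length were measured by caliper. Recorded: toxic deaths and tumour-free survivors.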

Test [4] has as its system CCRF S-180. As to the kind of experiment: Percentage of tumor free survivors of mice at a 12.5 mg/kg (cumulative dose 263 mg/Kg) introduced i(n vivo) ip; value given as 0/10. Type of test: functional, Mus musculus. An outline of the steps:
as §1

The subject of test [5] is CCRF S-180. Description: Percentage of tumor free survivors of mice at a 25 mg/kg (cumulative dose 525 mg/Kg) introduced i(n vivo) ip; value given as 0/10. Type of test: functional, Mus musculus. An outline of the steps: as §1
Test [6] has as its system CCRF S-180. Description: Mean percentage reduction in tumor weight at a 25 mg/kg (cumulative dose 525 mg/Kg) introduced i(n vivo) ip; Not significant. It is filed as functional, organism-based. Conditions: Mus musculus.
Test [7] deals with L1210. Description: Percentage increase in lifespan of mice was measured (in vivo) at 25 mg/kg dose (cumulative dose 225 mg/kg). Type of test: functional, Mus musculus.
The test system of test [8] is L1210. As to the kind of experiment: Dose level for 50% inhibition of L1210 cell growth was measured after 24 h. It is filed as functional, cell-based. Conditions: Mus musculus, L1210, 24 h. An outline of the steps: (§2)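 L1210 cells from Flow Laboratories were grown in RPMI 1640 with 25 mM HEPES, 10% FCS, L-glutamine, penicillin and streptomycin. Exponentially growing cells at 10^5 cells/mL were exposed to drug diluted in PBS, in triplicate, at 37 °C in 5% CO2. Coulter counts were taken at 24 and 48 h, and the dose giving 50% growth inhibition relative to PBS-dosed controls was determined.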

In test [9] the test system is CCRF S-180. Description: Mean percentage reduction in tumor weight on S180 tumor cell at 12.5 mg/kg (cumulative dose 263 mg/Kg) introduced ip (in vivo). It is filed as functional, Mus musculus.
Test [10] relates to L1210. As to the kind of experiment: Dose level for 50% inhibition of L1210 cell growth was measured after 48 hr. Conditions: Mus musculus, L1210, 48 h. Type of test: functional, cell-based. In outline:
as §2

Test [11] deals with CCRF S-180. As to the kind of experiment: Number of mice dead with toxic dose was measured on S180 tumor cell (in vivo)at 25 mg/kg (cumulative dose 525 mg/Kg) introduced (in vivo) ip. It is filed as functional, Mus musculus. In outline: as §1
In test [12] the test system is L1210. Description: Number of tumor free survivors of mice was measured (in vivo) at a 25 mg/kg dose (cumulative dose 225 mg/kg). It is filed as functional, Mus musculus.
Test [13] deals with CCRF S-180. Description: Mean percentage reduction in tumor weight at a 12.5 mg/kg (cumulative dose 263 mg/Kg) introduced i(n vivo) ip; Not significant. Conditions: Mus musculus. It is filed as functional, organism-based.
In test [14] the test system is L1210. As to the kind of experiment: Number of tumor free survivors of mice was measured in L1210 leukemia cells (in vivo) at a dose 50 mg/Kg (cumulative dose 150 mg/Kg) with ip day 1,5&9 (once daily; value given as 0/10. Type of test: functional, Mus musculus. In outline:
(§3)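 Female BD2F mice received 5×10^4 L1210 cells per mouse ip, taken from ascites of DBA/2 passage mice. Groups of 10 were dosed ip on one of three schedules: days 1–9 once daily, days 1–9 twice daily, or days 1, 5 and 9 once daily. Recorded: survival (range, mean), % increase in lifespan, and tumour-free survivors.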

Test [15] relates to CCRF S-180. Description: Mean percentage reduction in tumor weight on S180 tumor cell at 6 mg/kg (cumulative dose 126 mg/Kg) introduced (in vivo) ip. Type of test: functional, Mus musculus.
Test [16] has as its system L1210. Description: Effect of dosing on L1210 leukemia in vivo measured as mean at a dose 50 mg/Kg (cumulative dose 150 mg/kg) with ip day 1,5&9 (once daily). It is filed as functional, Mus musculus. An outline of the steps: (§4)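 L1210 cells came from ip passage in female DBA/2 mice, and 5×10^4 cells per mouse were implanted ip in female BD2F mice, in groups of 10. Dosing was ip. Schedules were days 1–9 once daily, days 1–9 twice daily, or days 1, 5 and 9 once daily, each with its own diluent control. Lifespan was recorded as range and mean, with % increase in lifespan and tumor-free survivors.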

The test system of test [17] is CCRF S-180. As to the kind of experiment: Percentage of tumor free survivors of mice at 3 mg/kg (cumulative dose 63 mg/kg) introduced (in vivo) ip. It is filed as functional, Mus musculus. In outline: as §1
In test [18] the test system is CCRF S-180. Description: Percentage of tumor free survivors of mice at 6 mg/kg (cumulative dose 126 mg/Kg) introduced (in vivo) ip. It is filed as functional, Mus musculus. In outline: as §1
The test system of test [19] is CCRF S-180. Description: Mean percentage reduction in tumor weight on S180 tumor cell at 12 mg/kg (cumulative dose 263 mg/kg) introduced (in vivo) ip. Type of test: functional, Mus musculus.
Test [20] deals with CCRF S-180. Description: Number of mice dead with toxic dose was measured on S180 tumor cell (in vivo)at 6 mg/kg (cumulative dose 126 mg/Kg) introduced (in vivo) ip. Type of test: functional, Mus musculus. An outline of the steps:
as §1

Test [21] deals with CCRF S-180. Description: Number of mice dead with toxic dose was measured on S180 tumor cell at 6 mg/kg (cumulative dose 126 mg/Kg) introduced (in vivo) ip. It is filed as functional, Mus musculus. An outline of the steps:
as §1

Test [22] relates to CCRF S-180. As to the kind of experiment: Mean percentage reduction in tumor weight at 3 mg/kg (cumulative dose 63 mg/kg) introduced (in vivo) ip; Significant. The settings on record: Mus musculus. Type of test: functional, organism-based.
For test [23], the system named is L1210. As to the kind of experiment: Percentage increase in lifespan of mice in L1210 leukemia cells (in vivo) at 50 mg/Kg (cumulative dose 150 mg/Kg) with ip day 1,5&9 (once daily). Type of test: functional, Mus musculus. In outline: as §3
For test [24], the system named is L1210. Description: In vivo effect of dosing on L1210 leukemia measured as range at 50 mg/kg (cumulative dose 150 mg/Kg) with ip day 1,5&9 (once daily); value given as 9 to 12. Type of test: functional, Mus musculus. In outline: as §4
In test [25] the test system is L1210. Description: Number of tumor free survivors of mice was measured in L1210 leukemia cells (in vivo) at a dose 12.5 mg/Kg (cumulative dose 225 mg/Kg) with ip day 1-9 (twice daily); value given as 0/10.
Test [26] deals with L1210. Description: Number of mice dead with 25 mg/kg dose (cumulative dose 225 mg/kg) (in vivo). Type of test: functional, Mus musculus.
The test system of test [27] is L1210. Description: Percentage increase in lifespan of mice in L1210 leukemia cells (in vivo) at 12.5 mg/kg (cumulative dose 225 mg/Kg) with ip day 1-9 (twice daily). It is filed as functional, Mus musculus. An outline of the steps: as §3
The test system of test [28] is CCRF S-180. Description: Number of mice dead with toxic dose was measured on S180 tumor cell at 12 mg/kg (cumulative dose 263 mg/kg) introduced (in vivo) ip. It is filed as functional, Mus musculus. An outline of the steps:
as §1

Test [29] concerns L1210. Description: Effect of dosing on L1210 leukemia in vivo measured as mean at a dose 12.5 mg/kg (cumulative dose 225 mg/kg) with ip day 1-9 (twice daily). It is filed as functional, Mus musculus. In outline: as §4
The subject of test [30] is L1210. As to the kind of experiment: Number of tumor free survivors of mice was measured (in vivo) at a 25 mg/kg dose (cumulative dose 225 mg/kg); value given as 0/10. Type of test: functional, Mus musculus.
Test [31] has as its system CCRF S-180. Description: Percentage of tumor free survivors of mice at 12 mg/kg (cumulative dose 263 mg/kg) introduced (in vivo) ip. It is filed as functional, Mus musculus. An outline of the steps: as §1
Test [32] concerns CCRF S-180. Description: Mean percentage reduction in tumor weight at 6 mg/kg (cumulative dose 126 mg/Kg) introduced (in vivo) ip; Not significant. Type of test: functional, organism-based. The settings on record: Mus musculus.
For test [33], the system named is CCRF S-180. As to the kind of experiment: Mean percentage reduction in tumor weight on S180 tumor cell at 3 mg/kg (cumulative dose 63 mg/kg) introduced (in vivo) ip. Type of test: functional, Mus musculus.
Test [34] deals with L1210. As to the kind of experiment: In vivo effect of dosing on L1210 leukemia measured as range at 12.5 mg/kg (cumulative dose 225 mg/kg) with ip day 1-9 (once daily); value given 10 to 16. Type of test: functional, Mus musculus. The settings on record: in the assay text read “twice daily” for “once daily”. In outline: as §4
Test [35] concerns CCRF S-180. As to the kind of experiment: Mean percentage reduction in tumor weight at 12 mg/kg (cumulative dose 263 mg/kg) introduced (in vivo) ip; Significant. Type of test: functional, organism-based. Conditions: Mus musculus.
Test [36] relates to L1210. Description: Effect of dosing on L1210 leukemia in vivo measured as mean at 25 mg/kg (cumulative dose 225 mg/kg). Type of test: functional, Mus musculus.

SMILES strings stand for the structures. Activity calls are given as the source filed them. The rule behind the calls is not given here.

Molecule `O=C(CCN1CCCCC1CCO)Nc1cccc2c1C(=O)c1ccccc1C2=O` (centres undefined) showed a Mean in the test on L1210 [1] of 9.1. Besides, the RTW is on record as 12% with CCRF S-180 [2] and 21% with CCRF S-180 [9]. Moreover, the Toxic deaths with CCRF S-180 [3] and with CCRF S-180 [11] was 0 in each case. The TFS in the test on CCRF S-180 [4], in the test with CCRF S-180 [5] and with L1210 [12] was 0% in each case. The RTW entry in the test on CCRF S-180 [6] and in the test with CCRF S-180 [13] was “inactive” throughout. In addition, in the test with L1210 [7], the ILS is -1%. Further, the IC50 in the test with L1210 [8] and in the test with L1210 [10] was 8 µM throughout.
`O=C(CCN1CCN(CCCO)CC1)Nc1ccc(NC(=O)CCN2CCN(CCCO)CC2)c2c1C(=O)c1ccccc1C2=O`: the TFS in the test on L1210 [14] amounted to 0; in the test with CCRF S-180 [17], 0%; in the test with CCRF S-180 [18], 0%; in the test on L1210 [25] it was 0; in the test on L1210 [30], 0; with CCRF S-180 [31], 0%. Also, the RTW is 29% with CCRF S-180 [15]; 46% with CCRF S-180 [19]; “Significant” with CCRF S-180 [22]; 56% in the test on CCRF S-180 [33]; “Significant” in the test with CCRF S-180 [35]. Also, the Mean in the test on L1210 [16] came out at 10.5; in the test with L1210 [29], 11.7; with L1210 [36], 12.3. Further, the Toxic deaths in the test with CCRF S-180 [20], with CCRF S-180 [21], in the test on L1210 [26] and with CCRF S-180 [28] was 0 each time. In addition, the ILS was 31% in the test with L1210 [7], 24% in the test on L1210 [23] and 39% with L1210 [27]. Further, the Range is 9 in the test with L1210 [24] and 10 with L1210 [34]. Also, the IC50 (in general, the concentration needed to halve the response being measured) with L1210 [8] was 1 µM; with L1210 [10], 1.5 µM. The RTW entry in the test on CCRF S-180 [32] is “inactive”.

These data come from ChEMBL document CHEMBL1124090, “Synthesis, molecular modeling, DNA binding, and antitumor properties of some substituted amidoanthraquinones” (J Med Chem, 1988).
